The text below walks through data of ChEMBL document CHEMBL1134588, “[2',6'-Dimethyltyrosine]dynorphin A(1-11)-NH2 analogues lacking an N-terminal amino group: potent and selective kappa opioid antagonists” (J Med Chem, 2001).

The target in assay [1] is Kappa-type opioid receptor (Cavia porcellus, UniProt P41144). Briefly: Binding affinity was measured on opioid receptor kappa 1.
Assay [2] addresses Kappa-type opioid receptor (Cavia porcellus) (UniProt P41144). Briefly: Antagonist activity was evaluated in the guinea pig ileum assay against Dyn A(1-13)-selective agonist of opioid receptor kappa 1. In kind it is functional, tissue-based.
The target is the same in assay [3]. Briefly: Antagonist activity was evaluated in the guinea pig ileum assay against U50,488- selective agonist of opioid receptor kappa 1. In kind it is functional, tissue-based. The essentials:
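Ke taken from agonist IC50 ratio in presence versus absence of antagonist; [Leu5]enkephalin dose-response on each ileum used to normalize IC50s. Three to six determinations, mean ± SEM.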

Assay [4] has as its target Delta-type opioid receptor (Mus musculus) (UniProt P32300). Briefly: Antagonist activity was evaluated in the mouse vas deferens assay against DPDPE which is selective agonist of Delta receptor. In kind it is functional, tissue-based. The essentials:
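Mouse vas deferens, electrically evoked contractions; delta antagonism against DPDPE at fixed antagonist 30 nM to 10 µM. Ke obtained from agonist IC50 ratio with versus without antagonist; each vas preparation standardized with [Leu5]enkephalin dose-response. Means of three to six determinations ± SEM.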

In assay [5] the target is Mu-type opioid receptor (Cavia porcellus) (UniProt P97266). Nature of the assay: Antagonist activity was evaluated in the guinea pig ileum assay against TAPP-selective agonist of Mu receptor. In kind it is functional, tissue-based. The essentials:
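Mu antagonism in guinea pig ileum (electrically evoked contractions) versus agonist TAPP, fixed antagonist concentrations 100 nM to 5 µM. Ke computed from shift in agonist IC50 (with/without antagonist), IC50s normalized against per-tissue [Leu5]enkephalin standard. Mean of three to six runs ± SEM.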

The species entered for another assay is Cavia porcellus. Briefly: Inhibitory concentration of compound was measured in guinea pig ileum(GPI) assay. In kind it is functional. The essentials: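 Isolated guinea pig ileum, measuring inhibition of electrically evoked contractions. Each preparation received a [Leu5]enkephalin dose-response curve as standard, and the IC50 values were normalized to it.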

The species named for another assay is Mus musculus. Briefly: Inhibitory concentration of compound was measured in mouse vas deferens assay. In kind it is functional. In a few lines:
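Mouse vas deferens bioassay, measuring inhibition of electrically evoked contractions. A [Leu5]enkephalin standard dose-response curve was run on each vas preparation, and the IC50 values were normalized accordingly.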

Sequence of Kappa-type opioid receptor (P41144 whole entry): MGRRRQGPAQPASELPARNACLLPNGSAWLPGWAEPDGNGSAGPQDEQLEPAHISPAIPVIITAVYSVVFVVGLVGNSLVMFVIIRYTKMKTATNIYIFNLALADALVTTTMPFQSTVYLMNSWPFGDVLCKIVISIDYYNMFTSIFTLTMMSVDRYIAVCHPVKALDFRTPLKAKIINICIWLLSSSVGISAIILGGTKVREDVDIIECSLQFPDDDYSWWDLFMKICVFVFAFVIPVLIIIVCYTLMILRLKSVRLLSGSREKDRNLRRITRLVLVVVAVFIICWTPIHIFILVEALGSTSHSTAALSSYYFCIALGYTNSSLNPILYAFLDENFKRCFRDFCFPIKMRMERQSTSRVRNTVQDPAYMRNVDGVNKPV
Sequence of Kappa-type opioid receptor (Cavia porcellus) (P41144 whole entry): as above
Sequence of Mu-type opioid receptor (Cavia porcellus) (P97266 whole entry): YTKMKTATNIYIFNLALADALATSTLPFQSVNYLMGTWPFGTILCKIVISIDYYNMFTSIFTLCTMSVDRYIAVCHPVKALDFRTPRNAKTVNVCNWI
Sequence of Delta-type opioid receptor (Mus musculus) (P32300 whole entry): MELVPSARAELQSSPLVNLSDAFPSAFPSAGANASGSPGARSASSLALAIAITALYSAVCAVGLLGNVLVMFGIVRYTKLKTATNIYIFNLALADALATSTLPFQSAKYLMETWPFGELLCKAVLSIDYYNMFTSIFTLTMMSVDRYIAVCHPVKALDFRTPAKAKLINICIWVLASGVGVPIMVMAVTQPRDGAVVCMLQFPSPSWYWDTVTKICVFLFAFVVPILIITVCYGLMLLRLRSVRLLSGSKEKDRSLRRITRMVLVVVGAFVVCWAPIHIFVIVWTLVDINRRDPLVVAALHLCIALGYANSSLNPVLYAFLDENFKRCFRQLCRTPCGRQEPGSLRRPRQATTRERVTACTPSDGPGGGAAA

The molecule `CC[C@H](C)[C@H](NC(=O)[C@H](CCCNC(=N)N)NC(=O)[C@H](CCCNC(=N)N)NC(=O)[C@H](CC(C)C)NC(=O)[C@H](Cc1ccccc1)NC(=O)CNC(=O)CNC(=O)CCc1c(C)cc(O)cc1C)C(=O)N[C@@H](CCCNC(=N)N)C(=O)N1CCC[C@H]1C(=O)N[C@@H](CCCCN)C(N)=O` showed a Ki in assay [1] of 3.49 nM.
Same read-out and setting: the value for `CC[C@H](C)[C@H](NC(=O)[C@H](CCCN=C(N)N)NC(=O)[C@H](CCCN=C(N)N)NC(=O)[C@H](CC(C)C)NC(=O)[C@H](Cc1ccccc1)NC(=O)[C@@H](C)NC(=O)CNC(=O)CCc1c(C)cc(O)cc1C)C(=O)N[C@@H](CCCN=C(N)N)C(=O)N1CCC[C@H]1C(=O)N[C@@H](CCCCN)C(N)=O` was 3.84 nM; that for `Oc1ccc2c3c1O[C@H]1c4[nH]c5c(c4C[C@@]4(O)[C@@H](C2)N(CC2CC2)CC[C@]314)C[C@@]1(O)[C@H]2Cc3ccc(O)c4c3[C@@]1(CCN2CC1CC1)[C@H]5O4` [NORBINALTORPHIMINE] was 0.81 nM.
For `CC[C@H](C)[C@H](NC(=O)[C@H](CCCNC(=N)N)NC(=O)[C@H](CCCNC(=N)N)NC(=O)[C@H](CC(C)C)NC(=O)[C@H](Cc1ccccc1)NC(=O)CNC(=O)CNC(=O)[C@@H](C)Cc1c(C)cc(O)cc1C)C(=O)N[C@@H](CCCNC(=N)N)C(=O)N1CCC[C@H]1C(=O)N[C@@H](CCCCN)C(N)=O`, the Ke in assay [2] turned out to be 0.632 nM; in assay [3] it was 3.92 nM; in assay [4] it was 3.22 µM; in assay [5], 925 nM.
`CC[C@H](C)[C@H](NC(=O)[C@H](CCCN=C(N)N)NC(=O)[C@H](CCCN=C(N)N)NC(=O)[C@H](CC(C)C)NC(=O)[C@H](Cc1ccccc1)NC(=O)CNC(=O)CNC(=O)[C@@H](N)Cc1ccc(O)cc1)C(=O)N[C@@H](CCCN=C(N)N)C(=O)N1CCC[C@H]1C(=O)N[C@@H](CCCCN)C(N)=O`: the half-maximal inhibitory concentration (IC50) in the assay listed under Cavia porcellus came out at 0.456 nM; in the assay listed under Mus musculus, 12.9 nM.
Molecule `CC[C@H](C)[C@H](NC(=O)[C@H](CCCN=C(N)N)NC(=O)[C@H](CCCN=C(N)N)NC(=O)[C@H](CC(C)C)NC(=O)[C@H](Cc1ccccc1)NC(=O)[C@@H](C)NC(=O)CNC(=O)[C@@H](C)Cc1c(C)cc(O)cc1C)C(=O)N[C@@H](CCCN=C(N)N)C(=O)N1CCC[C@H]1C(=O)N[C@@H](CCCCN)C(N)=O` had an inhibitory constant (Ki) in assay [1] of 2.47 nM.
For `CC[C@H](C)[C@H](NC(=O)[C@H](CCCNC(=N)N)NC(=O)[C@H](CCCNC(=N)N)NC(=O)[C@H](CC(C)C)NC(=O)[C@H](Cc1ccccc1)NC(=O)CNC(=O)CNC(=O)CCc1ccc(O)cc1)C(=O)N[C@@H](CCCNC(=N)N)C(=O)N1CCC[C@H]1C(=O)N[C@@H](CCCCN)C(N)=O`, half-maximal inhibition in the assay filed under Mus musculus (IC50) required 722 nM. Besides, the Ki in assay [1] came out at 30.7 nM.
As to `CC[C@H](C)[C@H](NC(=O)[C@H](CCCN=C(N)N)NC(=O)[C@H](CCCN=C(N)N)NC(=O)[C@H](CC(C)C)NC(=O)[C@H](Cc1ccccc1)NC(=O)CNC(=O)CNC(=O)[C@@H](N)Cc1c(C)cc(O)cc1C)C(=O)N[C@@H](CCCN=C(N)N)C(=O)N1CCC[C@H]1C(=O)N[C@@H](CCCCN)C(N)=O`, the half-inhibitory concentration (IC50) worked out at 0.502 nM in the assay listed under Cavia porcellus and 0.377 nM in the assay filed under Mus musculus.
